Calls of active or inactive are those of the source. The calls are words filed in the database; no cut-off is given here.

In data set [1] the test system is Colletotrichum acutatum. In words: Growth stimulation of Colletotrichum acutatum at low concentration by microtiter assay. The format is organism-based. The settings on record: in vivo. Summed up:
(§1)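 96-well broth microassay. Conidia came from 7–10-day PDA cultures, were filtered through miracloth and set photometrically (625 nm %T curve) to 1.0×10^6 conidia/mL. Final doses were 0.3, 3.0 and 30.0 µM, in duplicate. Plates ran at 24 ± 1 °C with a 12-h photoperiod. A620 was read at 48 and 72 h. Percent inhibition (n = 4) was taken relative to untreated growth controls (n = 32). Split-plot design, replicated twice in time.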

The test system of data set [2] is Colletotrichum gloeosporioides. In words: Growth stimulation of Colletotrichum gloeosporioides at low concentration by microtiter assay. The format is organism-based. The conditions noted are these: in vivo. Summed up: as §1
Data set [3] relates to Fusarium oxysporum. The data set can be described thus: Growth inhibition of Fusarium oxysporum at < / = 30 uM after 48 to 72 hr by microtiter assay. The format is functional, organism-based. Summed up:
as §1

The subject of data set [4] is Colletotrichum gloeosporioides. In words: Growth inhibition of Colletotrichum gloeosporioides at < / = 30 uM after 48 to 72 hr by microtiter assay. The format is functional, organism-based. The method in brief:
as §1

Data set [5] has as its system Colletotrichum fragariae. The data set can be described thus: Growth inhibition of Colletotrichum fragariae at < / = 30 uM after 72 hr by microtiter assay. The format is functional, organism-based. The method in brief:
as §1

For data set [6], the system named is Botrytis cinerea. In words: Growth inhibition of Botryotinia fuckeliana at 30 uM after 48 hr by microtiter assay. The format is functional. The settings on record: read-out: GI. The method in brief:
as §1

In data set [7] the test system is Colletotrichum acutatum. The data set can be described thus: Growth inhibition of Colletotrichum acutatum at < / = 30 uM after 48 to 72 hr by microtiter assay. The format is functional, organism-based. The method in brief:
as §1

The subject of data set [8] is Diaporthe ampelina. The data set can be described thus: Growth inhibition of Diaporthe ampelina at 30 uM after 120 hr by microtiter assay. The conditions noted are these: read-out: GI. The format is functional. The method in brief:
(§2)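 96-well broth microassay against Phomopsis viticola or P. obscurans. Conidial inoculum was filtered and photometrically set to 1.0×10^6 conidia/mL. Final doses were 0.3, 3.0 and 30.0 µM, in duplicate. Incubation was at 24 ± 1 °C with a 12-h photoperiod, and A620 was recorded at 120 h. Mean percent inhibition (n = 4) was taken against untreated positive controls (n = 32). Split-plot design, replicated twice in time.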

Data set [9] has as its system Phomopsis obscurans. The data set can be described thus: Growth inhibition of Phomopsis obscurans at 30 uM after 120 hr by microtiter assay. The format is functional. The conditions noted are these: Paraphomopsis obscurans, read-out: GI. The method in brief: as §2
Data set [10] relates to Colletotrichum gloeosporioides. The data set can be described thus: Antifungal activity against Colletotrichum gloeosporioides assessed as zone of inhibition at 100 ug/ml after 4 days by TLC bioautographic analysis. The settings on record: 96 h, read-out: IZ. The format is functional. The method in brief: (§3)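 TLC bioautography on silica gel GF plates with fluorescent indicator. Compounds were spotted in a dose series at final 3.12–100 µg/mL. Plates were sprayed three times with conidia at final 3.0×10^5 conidia/mL in potato-dextrose broth with 0.1% Tween-80, then held in a moisture chamber at 24 ± 1 °C with a 12-h photoperiod. Inhibition zones (mm) were read at 4 d and reported as mean ± SD.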

Data set [11] relates to Colletotrichum fragariae. The data set can be described thus: Antifungal activity against Colletotrichum fragariae assessed as zone of inhibition at 50 ug/ml after 4 days by TLC bioautographic analysis. The format is functional. The settings on record: 96 h, read-out: IZ. Summed up: as §3
Data set [12] relates to Colletotrichum fragariae. In words: Antifungal activity against Colletotrichum fragariae assessed as zone of inhibition at 25 ug/ml after 4 days by TLC bioautographic analysis. The format is functional. The settings on record: 96 h, read-out: IZ. The method in brief: as §3
Data set [13] has as its system Colletotrichum fragariae. The data set can be described thus: Antifungal activity against Colletotrichum fragariae assessed as zone of inhibition at 100 ug/ml after 4 days by TLC bioautographic analysis. The format is functional. The conditions noted are these: 96 h, read-out: IZ. Summed up:
as §3

The subject of data set [14] is Phomopsis obscurans. The data set can be described thus: Growth stimulation of Phomopsis obscurans at low concentration by microtiter assay. The format is organism-based. The settings on record: paraphomopsis obscurans, in vivo. The method in brief:
as §2

As to `CC1=CC(=O)C[C@@H]2[C@@](C)(CC/C(C)=C/C(=O)O)[C@H](C)CC[C@@]12C` [2-OXO-KOLAVENIC ACID], the Activity result in data set [1] was “Dose-dependent effect and tde”; in data set [2] it was “Dose-dependent effect and tde”; in data set [14], “Dose-dependent effect and tde”. Also, the “growth inhibition (GI)” value in [3], in [4], in data set [5] and in data set [7] was “inactive” each time. Besides, the inhibition of growth at 30 µM in data set [6] is 23%; in data set [8], 46%; in data set [9], 8%. Further, the values for the zone of inhibition at 100 µg/mL in [10] and in [13] were 0 mm and 8 mm, respectively. Also, the zone of inhibition at 50 µg/mL in [11] turned out to be 8 mm. In addition, the zone of inhibition at 25 µg/mL in [12] turned out to be 6 mm.

For the molecule `CC1=CCC[C@@H]2[C@@](C)(CC/C(C)=C/C(=O)O)[C@H](C)CC[C@@]12C` [KOLAVENIC ACID], the Activity entry was “Dose-dependent effect and tde” in [1]; “Dose-dependent effect and tde” in data set [2]; “Dose-dependent effect and tde” in data set [14]. Further, the “growth inhibition (GI)” value in data set [3], in data set [4], in data set [5] and in data set [7] was “inactive” in each case. For the same molecule, the values for the inhibition of growth at 30 µM in data set [6], in data set [8] and in [9] were 23%, 50% and 26%, respectively. In addition, the figures for the zone of inhibition at 100 µg/mL in [10] and in data set [13] were 9.5 mm and 9 mm, respectively. Further, the zone of inhibition at 50 µg/mL in data set [11] was found to be 8.5 mm. Further, the zone of inhibition at 25 µg/mL in data set [12] is 5 mm.

The values are drawn from ChEMBL document CHEMBL3044661, “Antifungal clerodane diterpenes from Macaranga monandra (L) Muell. et Arg. (Euphorbiaceae)” (J Agric Food Chem, 2003).
